Shown are actives, neighbours in structure and some others; about 2.2% of the full set was active somewhere.
CSN deneddyl inh: inhibitors of CSN-mediated cullin deneddylation, primary screen, biochemical, fluorescence polarization, uHTS; Purified CSN, SCF-Nedd8-OG deneddylation; hit rate 0.38% among 360,000; COP9 signalosome complex subunit 5 (Homo sapiens), Q92905; inhibition, % at 12.5 µM;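 active = pattern-corrected inhibition above about 35%, with an unprinted fluorescence ratio check between 0.5 and 1.5, limit read from the data, passing the limit was not always enough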;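 also: 0% = enzyme with substrate and 100% = substrate without enzyme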
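Material: human Csn5 produced in HEK293T cells; Input: enzyme 0.24 nM; Reagent: SCFSkp2-Nedd8OG substrate at 10 nM final; Dosing: 12.5 µM compound; Incubation: 90 min reaction at room temperature; Detection: fluorescence polarization of the substrate; Evaluation: % inhibition of substrate cleavage by Csn5; Control set: substrate-only high control, full reaction low control.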
Myeloid diff 2: induction of myeloid progenitor differentiation, primary screen, cell-based, flow cytometry, MLPCN library; ER-HoxA9 myeloid progenitors, lysozyme-GFP differentiation; calls only at 10 µM; hit rate 1% among 360,000; AID 624256, 2012;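 active = normalized GFP-positive differentiation at or above the plate's own cutoff, the solvent-only control mean plus 3 SD; inconclusive = no clear call, values can overlap the other calls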;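 also: cells exposed to compound for four days before flow analysis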
Exocytosis inh: LAMP-1 surface exposure blockers, TALL-104 cells – cell-based, flow cytometry, MLPCN library, primary screen; inhibition, % at 10 µM; hit rate 0.66% among 360,000; TALL-104 LAMP-1 surface exposure; cells stimulated with thapsigargin and PMA;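 active = inhibition above about 55%, limit read from the data; inconclusive = no clear call, values can overlap the other calls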
HNF4A DNA FP: change in binding of human HNF4A to DNA, primary screen, biochemical, fluorescence polarization, FITC-DNA | hit rate 0.3% among 360,000 | Hepatocyte nuclear factor 4-alpha (Homo sapiens), P41235 | activity change, % at 10 µM | 1 h | AID 1224865, 2016; in the data active = activity change above about 30%, passing the limit was not always enough
Target sequence (P41235 whole entry, looked up): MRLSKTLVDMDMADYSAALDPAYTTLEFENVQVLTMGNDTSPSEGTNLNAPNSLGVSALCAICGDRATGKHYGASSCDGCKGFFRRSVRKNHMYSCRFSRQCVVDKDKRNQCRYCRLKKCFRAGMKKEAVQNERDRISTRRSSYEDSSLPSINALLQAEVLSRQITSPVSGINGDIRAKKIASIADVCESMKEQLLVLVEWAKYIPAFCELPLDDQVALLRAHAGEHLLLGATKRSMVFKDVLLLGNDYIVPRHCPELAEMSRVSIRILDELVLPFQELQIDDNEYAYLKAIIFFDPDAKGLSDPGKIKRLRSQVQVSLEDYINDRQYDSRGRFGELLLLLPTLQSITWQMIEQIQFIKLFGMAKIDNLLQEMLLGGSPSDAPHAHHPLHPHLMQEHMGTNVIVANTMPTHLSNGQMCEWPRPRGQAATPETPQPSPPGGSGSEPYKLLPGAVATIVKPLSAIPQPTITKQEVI
An asterisk follows results filed as active; i = inactive; u = inconclusive; x = no result given; + = active, no number.

SMILES | CSN deneddyl inh | Myeloid diff 2 | Exocytosis inh | HNF4A DNA FP
COc1ccc(-n2nc3c(N4CCC(C(=O)N5CCC(C)CC5)CC4)nnc(C)c3c2C)cc1 | 64* | + | 0 | 99*
CC(C)C(=O)N1CCC(n2nccc2NC(=O)CCc2ccccc2)CC1 | 2 | i | -2 | 5
Cc1ccc2nc(/C(C#N)=C/c3ccc(-c4cccc([N+](=O)[O-])c4)o3)[nH]c2c1 | 45 | + | 0 | 23
Cc1cccc(C)c1NC(=O)c1sccc1SCc1cccc(C(F)(F)F)c1 | 0 | i | 66* | -2
CCCCOc1ccc(C(=O)NCC(=O)NC(C)CCc2ccccc2)cc1 (centres undefined) | 5 | + | 6 | -3
Cc1cc(C)c(S(=O)(=O)NCC23C=CC(O2)C2C(=O)N(c4ccccc4)C(=O)C23)c(C)c1 (centres undefined) | 1 | i | 77* | 1
CCCCCCCCN1C(=O)[C@H](CC(=O)N2CCC(c3ccccc3)CC2)C[C@@]2(C(=O)OC)CC(C)(C)CC=C12 | -4 | i | 2 | 4
Cn1c(=O)c(NCCc2ccccc2)c2c3c(cccc31)C(=O)c1ccccc1-2 | -82 | + | -3 | -44
Cc1oc(C(C)(C)C)cc1C(=O)N1CCCC1C(=O)O (centres undefined) | 2 | + | 0 | -2
CN(C)c1ccc(N2C(=NC(=O)CC3CCCCC3)SC3CS(=O)(=O)CC32)cc1 (centres undefined) | 0 | i | 1 | 1
COCCNC(=O)CN1N=C(c2ccc(C)cc2)CCC1=O | -1 | i | -5 | -2
Cc1cc(C)c2c(c1)CC(C)(C)CC2=O | -3 | i | 3 | 57*
COc1ccc(NC(=O)c2cc(-c3ccc(C)o3)nc3ccccc23)cc1OC | 5 | i | 64* | -7
CC(C)CC(NC(N)=O)C(=O)NCc1ccccc1Cl (centres undefined) | 0 | + | 1 | 4
COCCCNc1nc2ccccc2nc1NS(=O)(=O)c1cccc(Cl)c1 | 0 | i | 2 | -14
O=C(NCCN1CCC(n2c(=O)[nH]c3ccccc32)CC1)c1ccccc1Cl | -7 | i | 4 | -2
COc1cc(NS(=O)(=O)c2ccc(C)cc2)c2c(c1N)C(=O)c1ccccc1C2=O | 1 | + | 2 | -1
CCCCn1c(NC(=O)c2ccco2)c(S(=O)(=O)c2ccc(C)cc2)c2nc3ccccc3nc21 | 54* | + | -1 | 68*
O=C(NCC(c1ccco1)N1CCCCC1)c1ccc([N+](=O)[O-])s1 (centres undefined) | -6 | + | -6 | -1
CC(C)n1ncc2c(C(=O)Nc3ccc(S(N)(=O)=O)cc3)cc(C3CC3)nc21 | 113* | i | -2 | 64
CC1(C(=O)Nc2ccc3[nH]ncc3c2)CCN1C(=O)C/C=C/c1ccccc1 (centres undefined) | -6 | + | 42 | 4
Cc1ccc(S(=O)(=O)N2CCN(C(=O)c3cc(S(=O)(=O)N4CCOCC4)c(Cl)cc3Cl)CC2)cc1 | -5 | i | 0 | -3
O=C(COC(=O)c1cnccn1)N=c1sccn1Cc1ccccc1Cl | 4 | i | -3 | 3
CCCCNC(=O)C1(C)CCCCN1C(=O)c1ccno1 (centres undefined) | 4 | i | 3 | 3
COc1ccc(-n2c(C)c([N+](=O)[O-])c3ccc(O)c(CN4CCCCC4)c32)cc1 | 3 | i | 63* | 3
SMILES | CSN deneddyl inh | Myeloid diff 2 | Exocytosis inh | HNF4A DNA FP
CN(C(=O)C1CCCCC1)C1CCS(=O)(=O)C1 (centres undefined) | 0 | i | -2 | -3
COc1cccc2sc(N(CCN(C)C)C(=O)/C=C/c3cccs3)nc12 | -4 | i | 33 | 0
COc1ccc(Cl)c(-c2cc(C(=O)NCc3ccco3)[nH]n2)c1 | -1 | i | -4 | 0
CC(=O)Nc1ccc(S(=O)(=O)NCCSCc2ccco2)cc1 | 4 | i | -3 | 0
COc1cccc(Nc2ncnc3sccc23)c1 | 0 | + | -20 | 2
O=C(CCc1ccccc1)N/N=C/c1cccc(O)c1 | -9 | i | -1 | 0
CCOC(=O)c1cnc(-n2cc(C)cn2)nc1NCc1ccc2c(c1)OCO2 | 11 | i | 31 | 48*

Screening results from PubChem BioAssay.
